In PubChem BioAssay:
The source made the active and inactive calls.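 How the source made its calls, unless noted: active means NADPH fluorescence slope more negative than the mean of all samples by about 3 SD, 99.7% confidence; inactive means the rest.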

Experiments:
[1] = inhibitors of TNFa-induced NFkB p65 translocation, primary screen, imaging, HUVEC, MLSMR starter and 10KST1 sets (AID 438;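 active means inhibition above 20% together with a positive visual image hit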;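 further: compound added about 3h40 before a 20 min TNFalpha stimulation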;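 on inhibition: signal is the nuclear over cytoplasmic p65 intensity ratio per well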); details: HUVEC TNFa-induced p65 nuclear translocation; cell count: measured here: nuclei count (cytotoxicity indicator), at 2.08 µM; inhibition: at 2 µM, stronger effect = higher value, 0% TNFa-plus-vehicle, 100% no-TNFa wells
[2] = endothelial E-selectin expression blockers – imaging, HUVEC, immunofluorescence, MLSMR starter and 10KST1 sets, primary screen (AID 487;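 active means visually confirmed hit in the image check and inhibition above 20%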;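 on inhibition: signal is fraction of cell area covered by stained E-selectin grains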;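 on nuclei count: 100% = median nuclei count of all wells on the same plate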); details: HUVEC TNFalpha-induced E-selectin immunofluorescence imaging, at 2 µM; inhibition: stronger effect = higher value; nuclei count: measured here: cell number, toxicity
[3] = Primary imaging screen for DUSP6 inhibitors that restore phospho-Erk in transfected HeLa cells, chemical complementation (AID 609;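 active means compounds giving at least 50% inhibition in the cell-based MKP-3 phosphatase rescue imaging test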;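 on inhibition: phospho-Erk level distribution per well compared with pooled transfected vehicle control wells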); details: HeLa MKP-3 transfected, phospho-Erk imaging KS statistic, at 10 µM, cells stimulated with TPA for 15 min
[4] = target: Dual specificity protein phosphatase 6 (Homo sapiens) (UniProt Q16828); assay: as above; details: HeLa MKP-3 transfected, phospho-Erk imaging KS statistic; at 10 µM; stronger effect = higher value; cells stimulated with TPA for 15 min
Chain of Dual specificity protein phosphatase 6 (Homo sapiens) (Q16828 whole entry, looked up): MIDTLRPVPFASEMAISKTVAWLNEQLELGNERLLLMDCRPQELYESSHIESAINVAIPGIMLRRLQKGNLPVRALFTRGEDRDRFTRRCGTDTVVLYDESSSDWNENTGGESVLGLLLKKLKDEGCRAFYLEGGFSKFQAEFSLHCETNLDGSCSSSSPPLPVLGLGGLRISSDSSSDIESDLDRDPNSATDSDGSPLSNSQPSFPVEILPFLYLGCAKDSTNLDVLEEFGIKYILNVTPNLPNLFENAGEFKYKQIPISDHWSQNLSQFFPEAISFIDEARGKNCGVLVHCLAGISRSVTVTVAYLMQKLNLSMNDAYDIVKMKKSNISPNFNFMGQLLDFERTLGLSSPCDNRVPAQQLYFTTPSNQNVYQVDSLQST

[5] = target: Voltage-gated potassium channel subunit beta-2 (Rattus norvegicus) (UniProt P62483); assay: inhibitors of rat Kvbeta2 reductase activity – biochemical, NADPH fluorescence, primary screen (AID 622;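 active means fluorescence slope higher than the sample average by over 3 SD, cut at about -0.22 in these data, passing the limit was not always enough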;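 further: slope of raw intensity against log time taken from 70 to 1610 s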); details: recombinant KvBeta, 4-cyanobenzaldehyde reduction, at 10 µM, stronger effect = higher value
Chain of Voltage-gated potassium channel subunit beta-2 (Rattus norvegicus) (P62483 whole entry, looked up): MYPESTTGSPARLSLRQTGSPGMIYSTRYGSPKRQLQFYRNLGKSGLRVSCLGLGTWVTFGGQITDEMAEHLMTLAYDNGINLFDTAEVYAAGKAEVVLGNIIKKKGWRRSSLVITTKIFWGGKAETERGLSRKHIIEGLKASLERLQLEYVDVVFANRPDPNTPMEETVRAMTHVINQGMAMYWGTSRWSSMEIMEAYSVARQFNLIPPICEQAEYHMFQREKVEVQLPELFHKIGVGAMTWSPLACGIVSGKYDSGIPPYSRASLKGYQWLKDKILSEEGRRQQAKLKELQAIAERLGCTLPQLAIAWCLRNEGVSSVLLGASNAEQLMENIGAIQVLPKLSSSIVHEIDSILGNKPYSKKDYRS

[6] = target: Voltage-gated potassium channel subunit beta-2 (Rattus norvegicus) (UniProt P62483); assay: enhancers of rat Kvbeta2 NADPH turnover – biochemical, NADPH fluorescence, primary screen (AID 623); details: Recombinant KvBeta, NADPH fluorescence decrease slope, 10 min; at 10 µM; stronger effect = lower value;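 further: fluorescence intensity change per second fitted from 20 to 320 s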
[7] = target: Alpha-2C adrenergic receptor (Homo sapiens) (UniProt P18825); assay: compounds altering alpha2C-coupled GIRK flux – cell-based, HEK293 alpha2C/GIRK1/2, thallium flux, primary screen (AID 624;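 active means fluorescence slope after compound addition differing from the mean of all screened samples at 99.7% confidence, in either direction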;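 further: slope of fluorescence ratio to pre-addition baseline per second over 15 to 24 s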); details: thallium flux BTC fluorescence, at 10 µM, actives lie on both sides
Chain of Alpha-2C adrenergic receptor (Homo sapiens) (P18825 whole entry, looked up): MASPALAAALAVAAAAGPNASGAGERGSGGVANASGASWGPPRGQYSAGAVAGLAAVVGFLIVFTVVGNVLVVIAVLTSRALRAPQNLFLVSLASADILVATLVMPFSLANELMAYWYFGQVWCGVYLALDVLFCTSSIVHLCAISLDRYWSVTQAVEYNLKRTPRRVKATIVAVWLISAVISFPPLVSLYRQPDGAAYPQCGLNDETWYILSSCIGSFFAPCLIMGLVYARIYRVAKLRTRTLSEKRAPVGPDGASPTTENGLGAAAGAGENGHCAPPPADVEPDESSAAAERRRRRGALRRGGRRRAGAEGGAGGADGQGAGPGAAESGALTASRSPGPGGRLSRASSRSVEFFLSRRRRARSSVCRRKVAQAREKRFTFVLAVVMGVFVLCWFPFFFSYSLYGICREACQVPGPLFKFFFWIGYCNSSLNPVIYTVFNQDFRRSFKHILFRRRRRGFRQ

[8] = inhibitors of larval lipid processing in zebrafish, primary screen, whole organism, PED6 fluorescence, gall bladder and intestine (AID 686;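 active means a full or partial loss of lipid-probe fluorescence in the fish gall bladder, intestine or both, judged by eye; inactive means no fluorescence loss, or compound toxic to the fish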;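 further: larvae 5 to 7 days old with five fish per well; signal comes from phospholipase A2 cleavage of quenched PED6 carried via bile; overnight exposure to compound and PED6 before scoring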); details: Zebrafish larvae PED6 lipid processing, fluorescence scoring; screened at 20 µM (by protocol)
Method in brief: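 Also added: quenched phospholipase substrate PED6, 100 nM final, ingested by larvae; System: zebrafish larvae, 5-7 d; Quantity: 5 larvae per well; Compound: 20 µM single dose; Schedule: overnight compound and PED6 incubation; Read-out: visual per-well fluorescence inhibition score; Measured by: By-eye fluorescence microscopy; Medium: E3.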

[9] = loss of swimming-algae plug formation – whole organism, Chlamydomonas reinhardtii, WT vs cilia-less mutant, absorbance, 96-well, primary screen (AID 463189;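 active means inhibition at or above 50% relative to wild type and mutant plate controls; inactive means inhibition below 50%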;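 further: 0% = wild type cc124 cells in DMSO and 100% = ciliumless bld1 mutant cells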); details: Chlamydomonas reinhardtii gravitaxis, OD600 absorbance, 2 days; at 10 µM; stronger effect = higher value
[10] = measured here: cell density z-score
[11] = measured here: nuclear c-Myc green intensity z-score
[12] = measured here: nuclear pErk red intensity z-score, stronger effect = higher value

SMILES | cell count [1] | inhibition [1] | inhibition [2] | nuclei count [2] | z-score [3, 10] | z-score [3, 11] | z-score [3, 12] | inhibition [4] | fluorescence slope [5] | NADPH fluorescence slope [6] | slope [7] | outcome [8] | inhibition [9]
CCOc1ccc(/C(O)=C2/C(=O)C(=O)N(CCN(CC)CC)C2c2ccco2)cc1 (configuration not stated) | 494 | -10.3% (inactive) | -38.9% (inactive) | 136% | 0.106 | 0.969 | -0.475 | -15% (inactive) | -0.521 (inactive) | -4.6e-05 (inactive) | 0.00598 (inactive) | inactive | -2.21% (inactive)
COc1ccc(/C(O)=C2/C(=O)C(=O)N(CCN3CCOCC3)C2c2ccccn2)cc1 (configuration not stated) | 316 | -13.6% (inactive) | 25.6% (inactive) | 75.8% | -1.25 | 0.879 | 1.18 | -7.79% (inactive) | -0.44 (inactive) | -1.3e-05 (inactive) | 0.00633 (inactive) | inactive | 25.9% (inactive)
N#CC1=C(SCC(=O)c2ccc(Cl)cc2)NC2=C(C(=O)CCC2)C1c1ccco1 (configuration not stated) | 362 | -6.1% (inactive) | -118% (inactive) | 147% | 1.13 | -0.168 | -0.867 | 9.42% (inactive) | -0.422 (inactive) | -0.000127 (inactive) | 0.00564 (inactive) | active; weak signal in gallbladder and intestine | 13.1% (inactive)
CCn1c(SC(C)C(=O)O)nc2sc3c(c2c1=O)CCC3 (configuration not stated) | 614 | -11.3% (inactive) | 46% (inactive) | 108% | 0.34 | -0.588 | -0.0983 | -2.29% (inactive) | -0.401 (inactive) | -3.8e-05 (inactive) | 0.0197 (active) | inactive | 7.74% (inactive)
COc1ccc(C(=O)Nc2nc(N)n(-c3ccccc3)n2)cc1OC | 328 | 11.6% (inactive) | 8.6% (inactive) | 154% | -1.01 | 1.47 | 0.0402 | -1.75% (inactive) | -0.426 (inactive) | -0.000152 (inactive) | 0.00543 (inactive) |  | 12.5% (inactive)
CCSc1nnc(N(CCC(=O)O)CCC(=O)O)s1 | 371 | -10.5% (inactive) | -116% (inactive) | 155% | 0.0345 | 0.0362 | -1.04 | 7.48% (inactive) | -0.422 (inactive) | -2.2e-05 (inactive) | 0.00562 (inactive) | inactive | -5.02% (inactive)
O=C1C2ON(c3ccccc3)C(c3ccncc3)C2C(=O)N1c1ccccc1 (configuration not stated) | 359 | -4.2% (inactive) | -13.9% (inactive) | 147% | 0.798 | -1.22 | 0.675 | -14% (inactive) | -0.419 (inactive) | -0.000134 (inactive) | 0.00494 (inactive) |  | 5.79% (inactive)
CCOC(=O)C(NC=O)(NC(C)(C)C)C(=O)OCC | 520 | -16.1% (inactive) | -227% (inactive) | 188% | -0.692 | 0.27 | 0.909 | -8.95% (inactive) | -0.493 (inactive) | -5.5e-05 (inactive) | 0.00503 (inactive) | inactive | -1.22% (inactive)
CCOC(=O)CC1=C(C(=O)OCC)C(c2cc(OC)c(OC)cc2OC)C(C#N)=C(N)O1 (configuration not stated) | 433 | -10% (inactive) | -66.1% (inactive) | 106% | 1.93 | -1.51 | -0.137 | -8.27% (inactive) | -0.345 (inactive) | 6.8e-06 (inactive) | 0.00515 (inactive) | inactive | 15.6% (inactive)
CCn1nnc(C(=O)O)c1C(=O)O | 547 | -8.1% (inactive) | -105% (inactive) | 113% | -1.6 | 1.43 | 0.467 | -1.98% (inactive) | -0.486 (inactive) | -3.2e-05 (inactive) | 0.00833 (inactive) | inactive | -1.97% (inactive)
Cn1c(=O)n(CCc2ccccc2)c(=O)c2c1ncn2Cc1ccccc1 | 505 | -1.6% (inactive) | 42.5% (inactive) | 115% | -0.468 | 1.76 | -0.503 | -6.48% (inactive) | -0.508 (inactive) | -0.000139 (inactive) | 0.00833 (inactive) | inactive | -10.3% (inactive)
C=CCOC(=O)C(C#N)c1nc2ccccc2nc1N1CCN(c2ccccc2OCC)CC1 (configuration not stated) | 543 | -30.2% (inactive) | -94.9% (inactive) | 165% | -0.552 | -0.297 | 0.325 | -11.5% (inactive) | -0.494 (inactive) | -3.6e-05 (inactive) | 0.00373 (inactive) | inactive | -7.78% (inactive)
O=C(NCCN1CCOCC1)c1cc2n(n1)C(C(F)(F)F)CC(c1ccc(F)cc1)N2 (configuration not stated) | 341 | -2.3% (inactive) | -22.1% (inactive) | 104% | -1.73 | 1.46 | -0.339 | 7.48% (inactive) | -0.529 (inactive) | -9.5e-05 (inactive) | 0.00574 (inactive) | inactive | -15.3% (inactive)
COCCCNc1nc(-c2ccncc2)nc2ccccc12 | 419 | 1.9% (inactive) | -227% (inactive) | 126% | 1.01 | -0.929 | -0.825 | 18.2% (inactive) | -0.514 (inactive) | -8.3e-05 (inactive) | 0.00557 (inactive) |  | 138% (active)
COc1ccccc1N(O)C1CC(=O)N(c2ccc(F)cc2)C1=O (configuration not stated) | 304 | -7.6% (inactive) | -18.5% (inactive) | 92% | -1.81 | 1.54 | 0.452 | 13.4% (inactive) | -0.46 (inactive) | -0.000168 (inactive) | 0.00806 (inactive) | inactive | -1.02% (inactive)
CNS(=O)(=O)c1cccc2nsnc12 | 592 | -20.7% (inactive) | -98.5% (inactive) | 141% | -1.23 | 0.529 | 1.87 | -15% (inactive) | -0.51 (inactive) | -3.5e-05 (inactive) | 0.005 (inactive) | inactive | 11.1% (inactive)
O=C(C1=C(O)C(=O)N(CCCN2CCOCC2)C1c1ccccn1)c1cccs1 (configuration not stated) | 506 | -11.2% (inactive) | -117% (inactive) | 136% | -1.2 | -0.158 | 2.08 | -3.5% (inactive) | -0.495 (inactive) | -5.5e-05 (inactive) | 0.00674 (inactive) | inactive | -6.32% (inactive)
Cc1ccccc1N1C(=O)C2ON(c3ccccc3)C(c3ccncc3)C2C1=O (configuration not stated) | 337 | -2.8% (inactive) | -88.7% (inactive) | 156% | -1.56 | -0.511 | 0.414 | -12.3% (inactive) | -0.445 (inactive) | -0.000127 (inactive) | 0.00538 (inactive) |  | -10.6% (inactive)
Cc1[nH]c(=O)[nH]c(=O)c1S(=O)(=O)N1CCCC1 | 473 | -7.5% (inactive) | -107% (inactive) | 116% | -1.16 | 0.0534 | 0.397 | -3.98% (inactive) | -0.476 (inactive) | -0.000255 (inactive) | 0.00533 (inactive) | inactive | -0.601% (inactive)
CCn1cc(C(=O)NCCc2ccccc2)c(=O)c2cc(F)c(N3CCN(C)CC3)cc21 | 483 | -8.4% (inactive) | -187% (inactive) | 186% | -0.562 | 1.62 | 1.38 | -8.95% (inactive) | -0.321 (inactive) | -1.5e-05 (inactive) | 0.00526 (inactive) | inactive | 23.3% (inactive)
COc1cccc(Cn2c(NCC(C)C)nc3c2c(=O)n(C)c(=O)n3C)c1 | 341 | 3.2% (inactive) | -77.7% (inactive) | 127% | -0.509 | 0.441 | 1.11 | -0.624% (inactive) | -0.385 (inactive) | 4.1e-05 (inactive) | 0.00489 (inactive) | inactive | -12.8% (inactive)
C=CCOC(=O)C1=C(C)NC(SCC(=O)N(CC)CC)=C(C#N)C1c1ccccc1 (configuration not stated) | 348 | -0.8% (inactive) | -27.9% (inactive) | 140% | 1.19 | 0.414 | -0.822 | -0.584% (inactive) | -0.405 (inactive) | -1.3e-05 (inactive) | 0.00552 (inactive) | inactive | 4.36% (inactive)
CCOC(=O)c1c(C)n(C)c2ccc(OC)c(NC(=O)c3cccs3)c12 | 361 | -4.3% (inactive) | -0.3% (inactive) | 151% | -1.28 | 0.0285 | 0.397 | -4.59% (inactive) | -0.424 (inactive) | -0.00012 (inactive) | 0.00568 (inactive) | inactive | -6.67% (inactive)
CCC1CCCCN1c1nc(-c2cccc(OC)c2O)nc2ccccc12 (configuration not stated) | 322 | 0.9% (inactive) | -128% (inactive) | 154% | -0.599 | 0.187 | 0.757 | -8.76% (inactive) | -0.454 (inactive) | -0.000132 (inactive) | 0.00525 (inactive) |  | 3.59% (inactive)
